Compound activity deposited in PubChem BioAssay by several laboratories.
ERa coact inh: ER-alpha (human) coactivator binding inhibition. TR-FRET ER-alpha LBD / SRC-1 peptide, estradiol-bound. inhibition, % at 25.6 µM. 86,000 compounds, 1.7% hits. AID 629; in the data active means inhibition above about 50%
BAP1 inh: blocks human BAP1 ubiquitin-AMC hydrolysis. Q92560. recombinant BAP1, Ub-AMC hydrolysis fluorescence kinetic; stronger effect = lower value. calls only at 20 µM. 72,000 compounds, 0.48% hits;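 active means activity remaining at or below 50% of control, provided the compound also passes the data quality filters; inactive means the rest, including low values that fail the filters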
ERb coact inh: blocks coactivator binding to human estrogen receptor beta; inhibition, % at 25.6 µM; Q92731; TR-FRET ER-beta LBD / SRC1-Cy5 peptide binding; receptor agonist-loaded with 1 µM estradiol; 86,000 compounds, 1.3% hits;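 active means compounds whose percent inhibition of the receptor-coactivator binding signal exceeds about 50% in the single-dose screen, limit read from the data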
ERa SRC1 pot: ER-alpha (human) coactivator binding potentiation | 86,000 compounds, 1.3% hits | AID 639 | P03372 | TR-FRET ERalpha-LBD/SRC-Cy5 coactivator binding, 2 h; 100 = basal binding, no effect | coactivator binding (% of control), % at 25.6 µM; in the data active means activity above about 200%;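 further: binding measured in presence of low estradiol as agonist stimulus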
SF1 activator: activates the human nuclear receptor SF-1. CHO-K1 Gal4-SF-1 LBD luciferase reporter; % increase over DMSO SF-1-specific signal. activation, % at 10 µM. 65,000 compounds, 1.9% hits. AID 522;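 active means activation above the mean activation of all tested compounds plus 3 SD, cut at about 50% in these data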
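Material: Gal4–SF-1 LBD one-hybrid luciferase reporter in CHO-K1 cells | Amount: 4,000 cells per well | Compound dosing: 10 µM single point, 1% DMSO | Schedule: 20 h compound treatment, 37 °C | Measured by: SteadyLite luciferase luminescence | Evaluation: Percent activation versus DMSO | Control set: DMSO-treated SF-1-transfected cells as negative, DMSO-treated mock-transfected cells lacking SF-1 as background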
RORA act: activates the human nuclear receptor RORA; P35398; CHO-K1 Gal4-RORA LBD luciferase reporter, luminescence; percent increase over mock-subtracted basal signal; activation, % at 10 µM; 65,000 compounds, 1.5% hits; AID 560;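 active means activation above the mean of all tested compounds plus 3 SD, cut at about 49% in these data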
Target sequence (P35398 whole entry, looked up, the tested form may be a part): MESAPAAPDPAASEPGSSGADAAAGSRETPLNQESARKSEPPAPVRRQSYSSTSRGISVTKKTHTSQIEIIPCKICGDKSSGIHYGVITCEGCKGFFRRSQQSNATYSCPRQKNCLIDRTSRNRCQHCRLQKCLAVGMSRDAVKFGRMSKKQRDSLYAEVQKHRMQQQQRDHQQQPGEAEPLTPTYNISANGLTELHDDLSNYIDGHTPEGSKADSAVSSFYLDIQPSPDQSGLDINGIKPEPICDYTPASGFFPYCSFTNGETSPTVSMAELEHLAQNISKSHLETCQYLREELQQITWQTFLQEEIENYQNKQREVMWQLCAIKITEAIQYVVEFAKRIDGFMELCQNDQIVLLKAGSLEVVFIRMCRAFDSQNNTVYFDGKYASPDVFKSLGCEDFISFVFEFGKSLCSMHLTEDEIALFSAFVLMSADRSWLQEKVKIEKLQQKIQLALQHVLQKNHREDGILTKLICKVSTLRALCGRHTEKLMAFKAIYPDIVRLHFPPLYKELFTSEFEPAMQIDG
Each line names hits and unclear results; the compound was inactive in the other large screens; [ ] = another dose, or the depositor's remark. Compounds with a hit are over-represented: about 5.1% of the library has one in this group of screens.

N#Cc1nc(-c2ccc(OCc3ccc(Cl)cc3)cc2)oc1N1CCC(C(N)=O)CC1	ERa coact inh 61[fluorescence artefact?] (not shown: BAP1 inh)
CCOC(=O)c1oc2ccc(CNCCO)c(Cl)c2c1C	SF1 activator 66 (no result: ERa coact inh, ERb coact inh, ERa SRC1 pot)
COc1ccc(-c2cc3nc(-c4ccccc4)cc(N4CCC5(CC4)OCCO5)n3n2)cc1	ERa SRC1 pot 267.1[fluorescence artefact?] (not shown: BAP1 inh)
O=C(c1noc2c1CCCC2)N1CCN(C(c2ccccc2)c2ccccc2)CC1	ERa SRC1 pot 240
CC(=O)Oc1cccc(C2C3=C(CC(C)(C)CC3=O)Nc3ccccc3N2C(=O)c2ccccc2)c1 (configuration not stated)	none (no result: ERa coact inh, ERb coact inh, ERa SRC1 pot, SF1 activator, RORA act)
Oc1ccc(C=Nc2ccc(N3CCOCC3)cc2)c(O)c1	ERa coact inh 58, ERb coact inh 69
CCc1nnc2sc(-c3ccc(NC(=O)c4ccco4)cc3)nn12	none
Cc1nnc(Nc2ccc3c(c2)OCO3)c2ccccc12	none
Cc1cccn2c(=O)c3cc(C#N)c(=NC(=O)c4ccccc4)n(Cc4ccco4)c3nc12	ERa coact inh 62.5[fluorescence artefact?] (no result: BAP1 inh)
Cc1oc2nc(SCC(=O)NCCCO)nc(N)c2c1C	ERb coact inh 64 (no result: BAP1 inh, SF1 activator, RORA act)
CCOC(=O)c1sc(=NC(=O)c2cccc(OC)c2)n(C)c1C	SF1 activator 57
Cc1ccc2c(c1)c1ncnc(N3CCOCC3)c1n2C	none
Cc1ccc([N+](=O)[O-])cc1NC1OC(CO)C(O)C(O)C1O (configuration not stated)	none (no result: ERa coact inh, ERb coact inh, ERa SRC1 pot, SF1 activator, RORA act)
O=C(O)CCC(=O)Nc1cccc(NC(=O)c2ccc(Br)cc2)c1	none (no result: ERa coact inh, ERb coact inh, ERa SRC1 pot, SF1 activator, RORA act)
Cc1cc(C)n2nc(SCC3COc4ccccc4O3)nc2n1 (configuration not stated)	SF1 activator 55
CCCn1c(=O)c2ccccc2n2c(SCc3nc4ccccc4s3)nnc12	SF1 activator 70
C=CCn1c(SCC(=O)Nc2ccc3c(c2)OCO3)nc2ccccc2c1=O	ERb coact inh 98[fluorescence artefact?]
O=C(Cc1ccccc1)Nc1ccc(NC(=O)c2ccco2)nc1	SF1 activator 59.3
CCOC(=O)c1sc(NC(=O)c2c(C)nn(Cc3ccccc3)c2C)cc1C	ERa SRC1 pot 202 (not shown: BAP1 inh)
Cc1cc(NC(=O)CSc2nc(-c3ccc(F)cc3)cs2)no1	none
Cn1nnnc1SCC(=O)NCc1ccco1	none
O=C1N=C(N2CCOCC2)S/C1=C1\C(=O)N(Cc2ccccc2)c2ccc(Br)cc21	ERa coact inh 92.9[fluorescence artefact?]
COCc1cc(=O)n2c(-c3ccc(C)cc3)n[nH]c2n1	ERb coact inh 59.8
CCc1ccc(-c2nc(-c3ccncc3)no2)cc1	none
CCOc1ccccc1-n1nnnc1SCC(=O)NC(=O)NCc1ccco1	ERa coact inh 76.8[fluorescence artefact?], ERb coact inh 61.7
Cc1ccc(Nc2nc(=O)c3cccnc3s2)cc1	SF1 activator 53, RORA act 50
O=C(CSc1nc2ccccc2o1)Nc1nc2ccccc2s1	SF1 activator 50
COc1ccccc1NC(=O)Nc1nnc(C(C)C)s1	SF1 activator 52.9
O=C(Nc1ccccc1[N+](=O)[O-])c1cccc(S(=O)(=O)N2CCc3ccccc32)c1	none (no result: ERa coact inh, ERb coact inh, ERa SRC1 pot, SF1 activator, RORA act)
Cc1ccccc1Cn1c(NCc2ccco2)nc2c1c(=O)n(C)c(=O)n2C	none (no result: ERa coact inh, ERb coact inh, ERa SRC1 pot, SF1 activator, RORA act)
CCCCc1ccc(-c2nc(-c3ccncc3)no2)cc1	RORA act 59 (no result: BAP1 inh)
COc1cc(-c2nc(-c3ccc(Br)o3)no2)cc(OC)c1OC	none
Cc1ccc2c(c1)c1ncnc(N3CCC4(CC3)OCCO4)c1n2C	SF1 activator 67, RORA act 62
c1ccc2c(c1)oc1c(NCc3ccc4c(c3)OCO4)ncnc12	ERa SRC1 pot 378[fluorescence artefact?]
NC(=O)N1CCN(C(=O)c2ccco2)CC1	none (no result: BAP1 inh, SF1 activator, RORA act)
O=C(CSc1nc(-c2ccc(F)cc2)cs1)NC(=O)NCc1ccco1	ERa coact inh 52.7
Brc1ccc(-c2nc(-c3ccccn3)no2)o1	none
O=C(COc1ccccc1[N+](=O)[O-])Nc1ccc(C(=O)OC2CCCCC2)cc1	none (no result: ERa coact inh, ERb coact inh, ERa SRC1 pot, SF1 activator, RORA act)
Cc1ccc(-c2c3c(nc4sc(C(N)=O)c(N)c24)CCC3)cc1	none (no result: BAP1 inh, SF1 activator, RORA act)
CCOC(=O)N1CCN(c2cc(=O)n(-c3ccccc3Cl)c(=O)[nH]2)CC1	ERb coact inh 74[fluorescence artefact?]
NC(=O)NC(=O)C[n+]1cccc(C(N)=O)c1	none (no result: ERa coact inh, ERb coact inh, ERa SRC1 pot, SF1 activator, RORA act)
Brc1ccccc1-c1nnc(CSc2nnnn2-c2ccccc2)o1	ERa coact inh 51.0
